Data taken from ChEMBL document CHEMBL1221342, “Synthesis and in vitro antitumor activity of new 4,5-dihydropyrazole derivatives” (Bioorg Med Chem, 2010).

How the values were obtained:
SF-268 = experiment: Growth inhibition of human SF268 cells after 48 hrs by SRB assay; format: functional; conditions: SF-268, 48 h
Outline: (§1)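 NCI 60-cell-line screen. Cells grown in RPMI1640 with 5% fetal calf serum and 2 mM L-glutamine, with inoculum density set by cell line. Preincubated 24 h, then given compound in DMSO at 10^-4 to 10^-8 M (five 10-fold steps) for 48 h continuous exposure. Growth measured by SRB protein assay. GI50, TGI and LC50 reported as –log molar.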

HL-60(TB) = experiment: Growth inhibition of human HL-60(TB) cells after 48 hrs by SRB assay; format: functional; conditions: HL-60, 48 h
Outline: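 NCI 60-cell-line screen: cells grown in RPMI1640 with 5% fetal calf serum and 2 mM L-glutamine, preincubated 24 h, then exposed to compound in DMSO at five concentrations (10^-4 to 10^-8 M) for 48 h continuous exposure. Growth estimated by sulforhodamine B protein assay; reported as pGI50 (-log molar concentration inhibiting net cell growth by 50%).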

Malme-3M = experiment: Growth inhibition of human MALME-3M cells after 48 hrs by SRB assay; format: functional; outline: as §1
SK-MEL-5 = experiment: Growth inhibition of human SK-MEL-5 cells after 48 hrs by SRB assay; format: functional; conditions: SK-MEL-5, 48 h; outline: as §1
MCF7 = experiment: Growth inhibition of human MCF7 cells after 48 hrs by SRB assay; format: functional; conditions: MCF7, 48 h; outline: as §1
SR = experiment: Growth inhibition of human SR cells after 48 hrs by SRB assay; format: functional; outline: as §1
SF-295 = experiment: Growth inhibition of human SF295 cells after 48 hrs by SRB assay; format: functional; conditions: SF-295, 48 h; outline: as §1
[1] = Growth inhibition of human […] cells after 48 hrs by SRB assay; format: functional; outline: as §1
UO-31 = experiment: Growth inhibition of human UO31 cells after 48 hrs by SRB assay; format: functional; conditions: UO-31, 48 h; outline: as §1
TK-10 = experiment: Growth inhibition of human TK10 cells after 48 hrs by SRB assay; format: functional; conditions: TK-10, 48 h; outline: as §1
M14 = experiment: Growth inhibition of human M14 cells after 48 hrs by SRB assay; format: functional; conditions: M14, 48 h; outline: as §1
HCT-15 = experiment: Growth inhibition of human HCT15 cells after 48 hrs by SRB assay; format: functional; conditions: HCT-15, 48 h; outline: as §1
CCRF-CEM = experiment: Growth inhibition of human CCRF-CEM cells after 48 hrs by SRB assay; format: functional; outline: as §1
NCI-H460 [2] = experiment: Growth inhibition of human NCI-H460 cells after 48 hrs by SRB assay; format: functional; conditions: NCI-H460, 48 h; outline: as §1
RXF 393 = experiment: Growth inhibition of human RXF393 cells after 48 hrs by SRB assay; format: functional; conditions: RXF 393, 48 h; outline: as §1
SW-620 = experiment: Growth inhibition of human SW620 cells after 48 hrs by SRB assay; format: functional; conditions: SW-620, 48 h; outline: as §1
NCI-H322M = experiment: Growth inhibition of human NCI-H322M cells after 48 hrs by SRB assay; format: functional; outline: as §1
K562 = experiment: Growth inhibition of human K562 cells after 48 hrs by SRB assay; format: functional; conditions: K562, 48 h; outline: as §1
PC-3 = experiment: Growth inhibition of human PC3 cells after 48 hrs by SRB assay; format: functional; conditions: PC-3, 48 h; outline: as §1
HT-29 = experiment: Growth inhibition of human HT-29 cells after 48 hrs by SRB assay; format: functional; conditions: HT-29, 48 h; outline: as §1
DU-145 = experiment: Growth inhibition of human DU145 cells after 48 hrs by SRB assay; format: functional; conditions: DU-145, 48 h; outline: as §1
BT-549 = experiment: Growth inhibition of human BT549 cells after 48 hrs by SRB assay; format: functional; conditions: BT-549, 48 h; outline: as §1
NCI-H460 [3] = experiment: Cytotoxicity against human NCI-H460 cells after 72 hrs by SRB assay; format: functional, cell-based; conditions: NCI-H460, 72 h
Outline: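 NCI-H460 (ATCC) cells seeded in 96-well plates in growth medium. Scalar drug concentrations added 24 h after plating, then 72 h exposure. Surviving cells stained with sulforhodamine B, OD read at 570 nm. IC50 (50% growth inhibition) fitted from dose–response curves. Mean ± SE of at least three independent experiments.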

HCT-116 = experiment: Growth inhibition of human HCT116 cells after 48 hrs by SRB assay; format: functional; conditions: HCT-116, 48 h; outline: as §1
OVCAR-4 = experiment: Growth inhibition of human OVCAR4 cells after 48 hrs by SRB assay; format: functional; conditions: OVCAR-4, 48 h; outline: as §1
HOP-62 = experiment: Growth inhibition of human HOP62 cells after 48 hrs by SRB assay; format: functional; conditions: HOP-62, 48 h; outline: as §1
OVCAR-3 = experiment: Growth inhibition of human OVCAR-3 cells after 48 hrs by SRB assay; format: functional; conditions: OVCAR-3, 48 h; outline: as §1
KM12 = experiment: Growth inhibition of human KM12 cells after 48 hrs by SRB assay; format: functional; conditions: KM12, 48 h; outline: as §1
NCI-H522 = experiment: Growth inhibition of human NCI-H522 cells after 48 hrs by SRB assay; format: functional; conditions: NCI-H522, 48 h; outline: as §1
A498 = experiment: Growth inhibition of human A498 cells after 48 hrs by SRB assay; format: functional; conditions: A498, 48 h; outline: as §1
U-251 = experiment: Growth inhibition of human U251 cells after 48 hrs by SRB assay; format: functional; conditions: U-251, 48 h; outline: as §1
IGROV-1 = experiment: Growth inhibition of human IGROV1 cells after 48 hrs by SRB assay; format: functional; conditions: IGROV-1, 48 h; outline: as §1
T47D = experiment: Growth inhibition of human T47D cells after 48 hrs by SRB assay; format: functional; outline: as §1
SNB-75 = experiment: Growth inhibition of human SNB75 cells after 48 hrs by SRB assay; format: functional; conditions: SNB-75, 48 h; outline: as §1
HCC 2998 = experiment: Growth inhibition of human HCC2998 cells after 48 hrs by SRB assay; format: functional; conditions: HCC 2998, 48 h; outline: as §1

Compound: COc1cc(C2=NNC(c3ccc(N(C)C)cc3)C2)cc(OC)c1OC (stereo not drawn)
- GI50 (SF-268): 2 µM
- TGI (SF-268; read-out: pTGI (converted)): > 100 µM
- GI50 (HL-60(TB)): 1.58 µM
- TGI (HL-60(TB); read-out: pTGI (converted)): 5.01 µM
- GI50 (Malme-3M): 7.94 µM
- TGI (Malme-3M; read-out: pTGI (converted)): > 100 µM
- GI50 (SK-MEL-5): 2 µM
- TGI (SK-MEL-5; read-out: pTGI (converted)): 6.31 µM
- GI50 (MCF7): 0.398 µM
- TGI (MCF7; read-out: pTGI (converted)): > 100 µM
- GI50 (SR): 0.251 µM
- TGI (SR; read-out: pTGI (converted)): 7.94 µM
- GI50 (SF-295): 0.251 µM
- TGI (SF-295; read-out: pTGI (converted)): 0.794 µM
- GI50 [1]: 1.58 µM
- TGI ([1]; read-out: pTGI (converted)): 12.6 µM
- GI50 (UO-31): 5.01 µM
- TGI (UO-31; read-out: pTGI (converted)): 50.1 µM
- GI50 (TK-10): 10 µM
- TGI (TK-10; read-out: pTGI (converted)): > 100 µM
- GI50 (M14): 2.51 µM
- GI50 (HCT-15): 2.51 µM
- TGI (HCT-15; read-out: pTGI (converted)): > 100 µM
- GI50 (CCRF-CEM): 1.58 µM
- TGI (CCRF-CEM; read-out: pTGI (converted)): 6.31 µM
- GI50 (NCI-H460 [2]): 1.26 µM
- TGI (NCI-H460 [2]; read-out: pTGI (converted)): 6.31 µM
- GI50 (RXF 393): 1.26 µM
- TGI (RXF 393; read-out: pTGI (converted)): 5.01 µM
- GI50 (SW-620): 0.398 µM
- TGI (SW-620; read-out: pTGI (converted)): > 100 µM
- GI50 (NCI-H322M): 12.6 µM
- TGI (NCI-H322M; read-out: pTGI (converted)): > 100 µM
- GI50 (K562): 0.398 µM
- TGI (K562; read-out: pTGI (converted)): 79.4 µM
- GI50 (PC-3): 0.794 µM
- TGI (PC-3; read-out: pTGI (converted)): > 100 µM
- GI50 (HT-29): 0.631 µM
- TGI (HT-29; read-out: pTGI (converted)): > 100 µM
- GI50 (DU-145): 2 µM
- TGI (DU-145; read-out: pTGI (converted)): 5.01 µM
- GI50 (BT-549): 0.794 µM
- TGI (BT-549; read-out: pTGI (converted)): 10 µM
- IC50 (NCI-H460 [3]): 1.1 µM
- GI50 (HCT-116): 2 µM
- TGI (HCT-116; read-out: pTGI (converted)): 20 µM
- GI50 (OVCAR-4): 15.8 µM
- TGI (OVCAR-4; read-out: pTGI (converted)): > 100 µM
- GI50 (HOP-62): 1.26 µM
- TGI (HOP-62; read-out: pTGI (converted)): > 100 µM
- GI50 (OVCAR-3): 6.31 µM
- TGI (OVCAR-3; read-out: pTGI (converted)): > 100 µM
- GI50 (KM12): 0.501 µM
- TGI (KM12; read-out: pTGI (converted)): 12.6 µM
- GI50 (NCI-H522): 2 µM
- TGI (NCI-H522; read-out: pTGI (converted)): 6.31 µM
- GI50 (A498): 3.16 µM
- TGI (A498; read-out: pTGI (converted)): 7.94 µM
- GI50 (U-251): 0.631 µM
- TGI (U-251; read-out: pTGI (converted)): > 100 µM
- GI50 (IGROV-1): 0.501 µM
- TGI (IGROV-1; read-out: pTGI (converted)): 3.16 µM
- GI50 (T47D): 20 µM
- TGI (T47D; read-out: pTGI (converted)): > 100 µM
- GI50 (SNB-75): 1 µM
- TGI (SNB-75; read-out: pTGI (converted)): > 100 µM
- GI50 (HCC 2998): 1.58 µM
- TGI (HCC 2998; read-out: pTGI (converted)): 5.01 µM
